Measured values: ChEMBL document CHEMBL3102703, “Chemical constituents from Inonotus obliquus and their biological activities” (J Nat Prod, 2014)

How the values were obtained:
[1] = Hepatoprotective activity in rat WB-F344 cells assessed as inhibition of D-galactosamine-induced toxicity at 10 uM preincubated for 1 hr followed by D-galactosamine challenge measured after 24 hrs by MTT assay relative to control; type: functional
Outline: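 WB-F344 rat liver cells, compounds at 10 μM, D-galactosamine injury. Read-out is optical density. Survival is given as % of untreated normal cells. Inhibition (%) = [(OD sample − OD control)/(OD normal − OD control)] × 100. Bicyclol at 10 μM is the positive control. Data are means ± SD: n = 3 for samples, n = 6 for normal and control wells.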

[2] = Hepatoprotective activity against D-galactosamine-induced toxicity in rat WB-F344 cells assessed as cell survival at 10 uM preincubated for 1 hr followed by D-galactosamine challenge measured after 24 hrs by MTT assay relative to normal cell; type: functional; settings: read-out: Survival
Outline: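 WB-F344 cells exposed to D-galactosamine, with test agents at 10 μM and bicyclol at 10 μM as positive control. Readout is optical density (OD). Survival is expressed as % of untreated normal cells. Values are means ± SD, n = 3 (n = 6 for normal and model-control groups).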

KB = assay: Cytotoxicity against human KB cells after 4 days by MTT assay; type: functional, cell-based; settings: 96 h
[3] = Cytotoxicity against human Bel7402 cells after 4 days by MTT assay; type: functional, cell-based; settings: Bel-7402, 96 h
A549 = assay: Cytotoxicity against human A549 cells after 4 days by MTT assay; type: functional, cell-based; settings: A549, 96 h
[4] = Inhibition of tyrosine kinase (unknown origin) by ELISA; parameters: species or system Homo sapiens

CC(C)=C(C)[C@@H]1C[C@H]([C@H]2CC[C@@]3(C)C4=C(CC[C@]23C)[C@@]2(C)CC[C@H](O)C(C)(C)[C@@H]2CC4)C(=O)O1
inhibition at 10 µM [1]: 71.9%
viability at 10 µM [2]: 91%

CC(C)c1ccc2c(c1)C(=O)C[C@H]1C(C)(C)CCC[C@@]21C(=O)O
inhibition at 10 µM [1]: 34.4%
viability at 10 µM [2]: 79%

CC(C)=CCC(O)[C@@H](C)[C@H]1CC[C@@]2(C)C3=C(C(=O)C[C@]12C)[C@@]1(C)CC[C@H](O)C(C)(C)[C@@H]1CC3 (stereo partly drawn)
inhibition at 10 µM [1]: 81.2%
viability at 10 µM [2]: 94%

CC(C)[C@@H](C)CC[C@@H](C)[C@H]1CC[C@H]2C3=CCC4C[C@@H](O)CC[C@]4(C)[C@H]3CC[C@]12C (stereo partly drawn)
inhibition at 10 µM [1]: 37.4%
viability at 10 µM [2]: 80%

C=C(C)C(=O)CC(O)[C@@H](C)[C@H]1CC[C@@]2(C)C3=C(CC[C@]12C)[C@@]1(C)CC[C@H](O)C(C)(C)[C@@H]1CC3 (stereo partly drawn)
IC50 (KB): 9.9 µM
IC50 [3]: > 10 µM
IC50 (A549): > 10 µM

CC(C)[C@@H](C)/C=C/[C@@H](C)[C@H]1CC[C@H]2C3=CC[C@H]4C[C@@H](O)CC[C@]4(C)[C@H]3CC[C@]12C
inhibition at 10 µM [1]: 43.8%
viability at 10 µM [2]: 82%

CC(=O)/C=C/c1ccc(O)c(O)c1
IC50 (KB): > 10 µM
IC50 [3]: 4.7 µM
IC50 (A549): > 10 µM

COC(=O)c1cc(OC)c2c(c1-c1c(CO)cc(OC)c3c1OCO3)OCO2 [BICYCLOL]
viability at 10 µM [2]: 80%

O=c1[nH]cc(F)c(=O)[nH]1 [FLUOROURACIL]
IC50 (KB): 8.1 µM
IC50 [3]: 5.5 µM

CC(C)=CC[C@@H](O)[C@@H](C)[C@H]1CC[C@@]2(C)C3=C(CC[C@]12C)[C@@]1(C)CC[C@H](O)C(C)(C)[C@@H]1CC3 [INOTODIOL]
inhibition at 10 µM [1]: 56.3%
viability at 10 µM [2]: 86%

CC(C)=CCC[C@@H](C)[C@H]1CC[C@@]2(C)C3=C(CC[C@]12C)[C@@]1(C)CC[C@H](O)C(C)(C)[C@@H]1CC3 [LANOSTEROL]
inhibition at 10 µM [1]: 74.8%
viability at 10 µM [2]: 92%

CC[C@H](CC[C@@H](C)[C@H]1CC[C@H]2[C@@H]3CCC4=C[C@@H](O)CC[C@]4(C)[C@H]3CC[C@]12C)C(C)C [LAWSARITOL]
inhibition at 10 µM [1]: 40.6%
viability at 10 µM [2]: 81%

O=Cc1ccc(O)c(O)c1 [PROTOCATECHUALDEHYDE]
IC50 (KB): > 10 µM
IC50 [3]: 3.7 µM
IC50 [4]: 7.7 µM
IC50 (A549): 3.1 µM

CC(C)=CCC[C@@H](C(=O)O)[C@H]1CC[C@@]2(C)C3=C(CC[C@]12C)[C@@]1(C)CC[C@H](O)C(C)(C)[C@@H]1CC3 [TRAMETENOLIC ACID]
inhibition at 10 µM [1]: 75%
viability at 10 µM [2]: 92%

COc1cc(C(=O)O)ccc1O [VANILLIC ACID]
inhibition at 10 µM [1]: 56.5%
viability at 10 µM [2]: 86%
